A short description of data set [1]: Apparent clearance with respect to bioavailability in human with malaria. The class given is ADME, organism-based. Particulars: in vivo.
A short description of data set [2]: Volume of distribution at steady state with respect to bioavailability in Paua New Guinean children with uncomplicated malaria at 10 mg/kg daily for 3 days. The class given is ADME, organism-based. The conditions noted are these: human, in vivo, read-out: Vc/F. In outline: (§1)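 Children aged 5–10 y with uncomplicated malaria took oral CQ at 10 mg base/kg daily at 0, 24 and 48 h, with single-dose SP given alongside the first dose, without fasting. Heparin plasma was sampled serially to day 42, stored at −80°C, extracted with t-butyl methyl ether, and measured by HPLC-UV at 340 nm. Two-compartment model fitting used 1/y2 weighting.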

Data set [3] relates to Homo sapiens. The data set is described as follows: Tlag in Paua New Guinean children with uncomplicated malaria at 10 mg/kg daily for 3 days. Particulars: in vivo, 72 h. Format: ADME, organism-based. Also noted: dose 10 mg/kg. Put shortly:
as §1

The nature of data set [4]: AUC (0 to 42 days) in Paua New Guinean children with uncomplicated malaria at 10 mg/kg daily for 3 days. Format: ADME, organism-based. Also noted: time < 1008 hr, dose 10 mg/kg. The conditions noted are these: human, plasma. Put shortly:
as §1

A short description of data set [5]: Elimination half life in Paua New Guinean children with uncomplicated malaria at 10 mg/kg daily for 3 days. Format: ADME, organism-based. Also noted: dose 10 mg/kg. Particulars: human, in vivo, read-out: beta t1/2 (converted). In outline:
as §1

Data set [6] relates to Homo sapiens. Description: AUC (0 to infinity) in Paua New Guinean children with uncomplicated malaria at 10 mg/kg daily for 3 days. Particulars: in vivo, 72 h. Set-up: time infinity, dose 10 mg/kg. The class given is ADME, organism-based, Plasma. Put shortly: as §1
The nature of data set [7]: Apparent clearance with respect to bioavailability in human. Format: ADME, organism-based. Particulars: in vivo.
A short description of data set [8]: Elimination half life in Paua New Guinean children with uncomplicated malaria. The class given is ADME, organism-based. Particulars: human, in vivo; read-out: beta t1/2 (converted).
In data set [9] the test system is Plasmodium falciparum. Description: Antiplasmodial activity against chloroquine-resistant Plasmodium falciparum. Format: functional, organism-based.
The nature of data set [10]: AUC (0 to infinity) in Paua New Guinean children with uncomplicated malaria. Set-up: time infinity. Format: ADME, organism-based. Particulars: human, plasma.
The test system of data set [11] is Plasmodium falciparum. The data set is described as follows: Antiplasmodial activity against chloroquine-sensitive Plasmodium falciparum. Format: functional, organism-based.
Data set [12] can be described thus: AUC (0 to 42 days) in Paua New Guinean children with uncomplicated malaria. Format: ADME, organism-based. Set-up: time < 1008 hr. The conditions noted are these: human, plasma.
The test system of data set [13] is Homo sapiens. Description: Tlag in Paua New Guinean children with uncomplicated malaria at 20 mg/kg daily for 3 days. The class given is ADME, organism-based. Also noted: dose 20 mg/kg. The conditions noted are these: in vivo, 72 h. In outline:
(§2)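 Children aged 5–10 y with uncomplicated malaria were given oral DHA-PQ at PQ phosphate 20 mg/kg (11.5 mg base/kg) daily at 0, 24 and 48 h, swallowed with water, without fasting. Sampling was serial to day 42. Heparin plasma was stored at −80°C, extracted with hexane-isoamyl alcohol, and assayed by HPLC with UV detection at 340 nm. Parameters came from a two-compartment model with 1/y2 weighting.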

Data set [14] can be described thus: Volume of distribution at steady state with respect to bioavailability in Cambodian children with malaria. The conditions noted are these: human, in vivo; read-out: Vc/F. The class given is ADME, organism-based.
A short description of data set [15]: Volume of distribution at steady state with respect to bioavailability in Vietnamese human. The class given is ADME, organism-based. The conditions noted are these: in vivo, read-out: Vc/F.
Data set [16] can be described thus: AUC (0 to infinity) in Paua New Guinean children with uncomplicated malaria at 20 mg/kg daily for 3 days. Format: ADME, organism-based. Also noted: time infinity, dose 20 mg/kg. The conditions noted are these: human, plasma. Put shortly: as §2
A short description of data set [17]: Apparent clearance with respect to bioavailability in human after fat meal using non-compartmental analysis. Format: ADME, organism-based. The conditions noted are these: in vivo.
Data set [18] can be described thus: AUC (0 to 42 days) in Paua New Guinean children with uncomplicated malaria at 20 mg/kg daily for 3 days. Format: ADME, organism-based. Also noted: time < 1008 hr, dose 20 mg/kg. The conditions noted are these: human, plasma. In outline:
as §2

Data set [19] can be described thus: Apparent clearance with respect to bioavailability in Paua New Guinean children with uncomplicated malaria at 20 mg/kg daily for 3 days. Format: ADME, organism-based. The conditions noted are these: human, in vivo. Put shortly: as §2
A short description of data set [20]: Elimination half life in Cambodian children with malaria. The class given is ADME, organism-based. The conditions noted are these: human, in vivo; read-out: beta t1/2 (converted).
A short description of data set [21]: Apparent clearance with respect to bioavailability in human after fasting using non-compartmental analysis. Format: ADME, organism-based. Particulars: in vivo.
Data set [22] can be described thus: Apparent clearance with respect to bioavailability in Vietnamese human. Format: ADME, organism-based. Particulars: in vivo.
Data set [23] in a line: Elimination half life in Paua New Guinean children with uncomplicated malaria at 20 mg/kg daily for 3 days. The class given is ADME, organism-based. Set-up: dose 20 mg/kg. The conditions noted are these: human, in vivo, read-out: beta t1/2 (converted). In outline:
as §2

A short description of data set [24]: Volume of distribution at steady state with respect to bioavailability in Paua New Guinean children with uncomplicated malaria at 20 mg/kg daily for 3 days. The conditions noted are these: human, in vivo, read-out: Vc/F. Format: ADME, organism-based. In outline: as §2
The species entered for data set [25] is Homo sapiens. Description: Volume of distribution at steady state with respect to bioavailability in human after fat meal using non-compartmental analysis. The class given is ADME, organism-based. The conditions noted are these: in vivo.

This is an account of results in ChEMBL document CHEMBL1151466 (Antimicrob Agents Chemother, 2008).

A word on the CL/F: it is clearance divided by bioavailability, as obtained after extravascular dosing. The AUC is concentration integrated over time. Read a low AUC as low exposure. With `CCN(CC)CCCC(C)Nc1ccnc2cc(Cl)ccc12` (configuration not stated) [CHLOROQUINE], the apparent clearance CL/F in data set [1] and in data set [7] was 2.17 mL/min/kg each time. Besides, the Vd/F in data set [2] amounted to 154 L/kg. The Tlag in the data set with Homo sapiens [3] worked out at 0.55 h. The AUC at 1008 h in data set [4] is 117 µM·h. For the same compound, the half-life in [5] was 9.71 days. In the data set with Homo sapiens [6], the AUC came out at 122.5 µmol·h/L.

Usually IC50 stands for the point on the concentration scale where inhibition reaches its midpoint. The low end stands for inhibition by little substance, the high end for a need for much substance. Usually AUC(0-inf) stands for total exposure, with the tail of the curve extrapolated. A low value points to low exposure. As a reminder, the AUC(0-t) is the area under the concentration-time curve up to a stated or last time point. Read a low AUC(0-t) as less exposure. Take `CCNCCCC(C)Nc1ccnc2cc(Cl)ccc12` (configuration not stated) [DESETHYLCHLOROQUINE]: the half-life in data set [8] is 12.1 days. The IC50 in the data set on Plasmodium falciparum [9] was determined as 37.4 nM; in the data set on Plasmodium falciparum [11], 17.8 nM. The same compound returned an AUC(0-inf) in data set [10] of 98.5 µM·h. Further, in data set [12], the exposure AUC(0-t) at 1008 h was found to be 83.6 µM·h.

Regarding `Clc1ccc2c(N3CCN(CCCN4CCN(c5ccnc6cc(Cl)ccc56)CC4)CC3)ccnc2c1` [PIPERAQUINE], in the data set with Homo sapiens [13], the Tlag is 0.89 h. Besides, the Vd/F in data set [14] worked out at 614 L/kg; in data set [15], 103 L/kg; in [24] it was 431 L/kg. The IC50 stood at 40.7 nM in the data set on Plasmodium falciparum [9] and 35.5 nM in the data set with Plasmodium falciparum [11]. Also, the AUC(0-inf) in data set [16] amounted to 87.4 µM·h. The CL/F is 10 mL/min/kg in data set [17], 14.2 mL/min/kg in data set [19], 19 mL/min/kg in [21] and 16.2 mL/min/kg in data set [22]. In data set [18], the exposure (AUC) at 1008 h was found to be 76.4 µM·h. For the same compound, the half-life in data set [20] is 13.5 days; in data set [23], 17.2 days. In the data set filed under Homo sapiens [25], this compound registered a Vc/F of 365 L/kg.
